pIC50, pKi: −log10 of the molar value. Residues, ends and D or L forms follow the SMILES beside them.
What was measured:
[1] = molecular target: T1, Glutamate carboxypeptidase 2 (Rattus norvegicus, UniProt P70627); assay: Concentration required for 50%inhibition of Ac-Asp-[3,4-3H]-Glu-OH hydrolysis against rat forebrain N-acetylated-alpha-linked acidic dipeptidase
In short: (§1)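 Enzyme source: "buffy coat" synaptic membranes from Sprague-Dawley rat (45–90 days) forebrain, washed in 0.1 M Hepes pH 7.4 and stored frozen. Inhibitor was tested at about 2- and 4-fold above and below the estimated IC50. Mean of three experiments ± SEM.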

[2] = molecular target: T1, Glutamate carboxypeptidase 2; assay: Concentration required for 50%inhibition of Ac-Asp-[3,4-3H]-Glu-OH hydrolysis against rat forebrain N-Acetylated alpha-linked Dipeptidase (NAALA Dipeptidase); in short: as §1
[3] = molecular target: T1, Glutamate carboxypeptidase 2; assay: Tested for Ac-Asp-[3,4-3H]-Glu-OH hydrolysis inhibitory activity against rat forebrain N-Acetylated alpha-linked Dipeptidase (NAALA Dipeptidase)
In short: (§2)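 Ki used the same rat forebrain membrane assay (Hepes pH 7.4, NaCl, CoCl₂, radiometric ³H-Glu read-out). Substrate was 0.25, 0.5, 1.0, 2.0 and 5.0 μM. Inhibitor was tested at 0, IC50, and 2- and 4-fold above and below IC50. Lineweaver–Burk slopes were replotted against [inhibitor]. Ki equals the slope at 0 μM inhibitor divided by the replot slope. Ki was determined only when IC50 <100 μM.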

[4] = molecular target: T1, Glutamate carboxypeptidase 2; assay: Tested for Ac-Asp-[3,4-3H]-Glu-OH hydrolysis inhibitory activity against rat forebrain N-acetylated-alpha-linked acidic dipeptidase; in short: as §2

T1 sequence (P70627 whole entry): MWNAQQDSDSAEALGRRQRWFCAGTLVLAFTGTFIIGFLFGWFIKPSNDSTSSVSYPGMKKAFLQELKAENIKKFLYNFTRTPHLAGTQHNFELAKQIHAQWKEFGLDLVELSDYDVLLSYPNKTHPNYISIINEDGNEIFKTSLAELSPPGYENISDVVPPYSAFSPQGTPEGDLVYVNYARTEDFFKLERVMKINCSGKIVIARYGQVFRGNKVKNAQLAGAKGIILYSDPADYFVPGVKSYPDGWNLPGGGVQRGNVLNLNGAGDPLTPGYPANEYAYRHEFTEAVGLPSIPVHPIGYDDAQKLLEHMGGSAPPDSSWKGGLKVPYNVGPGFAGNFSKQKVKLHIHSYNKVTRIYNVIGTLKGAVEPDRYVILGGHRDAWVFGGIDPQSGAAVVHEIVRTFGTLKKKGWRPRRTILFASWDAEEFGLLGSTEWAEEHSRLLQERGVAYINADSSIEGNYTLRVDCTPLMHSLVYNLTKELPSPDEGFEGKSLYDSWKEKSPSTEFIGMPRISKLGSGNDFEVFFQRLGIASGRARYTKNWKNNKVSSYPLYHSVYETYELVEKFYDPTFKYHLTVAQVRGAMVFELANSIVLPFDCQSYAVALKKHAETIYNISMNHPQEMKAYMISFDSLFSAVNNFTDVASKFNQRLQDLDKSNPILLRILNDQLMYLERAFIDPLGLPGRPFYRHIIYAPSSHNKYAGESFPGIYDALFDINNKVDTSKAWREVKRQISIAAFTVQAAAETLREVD

Row | SMILES | pIC50 [1] | pIC50 [2] | pKi [3] | pKi [4]
1 | CC(=O)N[C@@H](CC(=O)O)C(=O)N[C@@H](CC(=O)O)C(=O)O (Ac-Asp-Asp-OH) | 3.60 | – | – | –
2 | CC(=O)N[C@@H](CCC(=O)O)C(=O)N[C@@H](CCC(=O)O)C(=O)O (Ac-Glu-Glu-OH) | – | 5.05 | 5.46 | –
3 | O=C(O)/C=C/C(=O)N[C@@H](CCC(=O)O)C(=O)O | 6.10 | – | – | 6.40
4 | CC(=O)N[C@H](CC(=O)O)C(=O)N[C@@H](CCC(=O)O)C(=O)O | – | 4.82 | – | 5.07
5 | CC(=O)N[C@@H](CCC(=O)O)C(=O)N[C@@H](CC(=O)O)C(=O)O (Ac-Glu-Asp-OH) | 3.71 | – | – | –
6 | CC(=O)N[C@@H](CC(=O)O)CC(=O)N[C@@H](CCC(=O)O)C(=O)O | 5.10 | – | – | 5.49
7 | O=C(O)CCC(=O)N[C@@H](CCC(=O)O)C(=O)O | 5.60 | – | – | 6.05
8 | O=C(O)/C=C\C(=O)N[C@@H](CCC(=O)O)C(=O)O | 4.08 | – | – | 4.39
9 | CC(=O)N[C@@H](CC(=O)O)C(=O)N[C@@H](CCC(=O)O)CC(=O)O | 3.70 | – | – | –

From ChEMBL document CHEMBL1124977, “Synthesis of acyclic and dehydroaspartic acid analogues of Ac-Asp-Glu-OH and their inhibition of rat brain N-acetylated alpha-linked acidic dipeptidase (NAALA dipeptidase)” (J Med Chem, 1990)
